# Several values for one entry are separate records, joined by “and”; a condition that tells them apart may be missing. Equal values may be shown once.
# Assays:
# Format in all cases: toxicity, cell-based
# HEK-293T [1] = assay: Multiplex assay against HEK293T; details: human, 24 h, 1 µM, compound concentration 1 uM;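 on Population Tubulin-Different-Phenotype (%): share of the cells with healthy nuclei that show this phenotype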
# How it was run: (§1)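 Cells stained live at seeding with Hoechst33342, BioTracker Green Microtubule Cytoskeleton Dye, MitoTracker Red and Annexin V Alexa Fluor 680 were imaged on a CQ1 microscope at 37°C and 5% CO2 after compound addition. Their classification by CellPathfinder machine-learning gating ran from Hoechst high-intensity objects versus normal cells, to healthy, pyknosed or fragmented nuclei among normal cells, to mitotic or apoptotic among pyknosed cells. Tubulin, mitochondrial-mass and membrane-permeability phenotypes are per cents of healthy-nucleus cells.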
# U2OS [2] = assay: Multiplex assay against U2OS; details: human, 1 µM, compound concentration 1 uM; how it was run: as §1
# HEK-293T [3] = assay: Incucyte cell viability with HEK293T; details: human, 10 µM, compound concentration 10 uM; further: filed as whole numbers so only -1 and 0 and 1 occur
# Fibroblast = assay: Incucyte cell viability with human fibroblast; details: 10 µM, compound concentration 10 uM; further: filed as whole numbers so only -1 and 0 and 1 occur
# U2OS [4] = assay: Incucyte cell viability with U2OS; details: human, 10 µM, compound concentration 10 uM; further: filed as whole numbers so only -1 and 0 and 1 occur
# [5] = 0 h, replicate number 1, timepoint 0 hours
# [6] = 6 h, replicate number 1, timepoint 6 hours
# [7] = 12 h, replicate number 1, timepoint 12 hours
# [8] = 18 h, replicate number 1, timepoint 18 hours
# [9] = 24 h, replicate number 1, timepoint 24 hours
compound,measurement,setting,value
CC(C)C(=O)Nc1n[nH]c2cc(-c3cccc(NS(=O)(=O)C4CC4)c3)ccc12,Population Normal (%),HEK-293T [1]; replicate 1,93% and 89%
same,Population Pyknosed Nuclei (%),HEK-293T [1]; replicate 1,8% and 13%
same,Population Tubulin-Different-Phenotype (%),HEK-293T [1]; replicate 1,4% and 8%
same,Total Cell Count,HEK-293T [1]; replicate 1,620 and 701
same,Population Apoptotic (%),HEK-293T [1]; replicate 2,4% and 12%
same,Population Fragmented Nuclei (%),HEK-293T [1]; replicate 2,22% and 8%
same,Population Healthy Nuclei (%),HEK-293T [1]; replicate 2,76% and 86%
same,Population Hoechst High Intensity Objects (%),HEK-293T [1]; replicate 2,3% and 4%
same,Population Membrane Permeable-Phenotype (%),HEK-293T [1]; replicate 2,5% and 2%
same,Population Mitochondria Different-Phenotype (%),HEK-293T [1]; replicate 2,1% and 6%
same,Population Mitotic Cells (%),HEK-293T [1]; replicate 2,95% and 87%
same,Population Normal (%),HEK-293T [1]; replicate 2,96% and 95%
same,Population Tubulin-Different-Phenotype (%),HEK-293T [1]; replicate 2,15%
same,Total Cell Count,HEK-293T [1]; replicate 2,2835 and 1472
same,Population Apoptotic (%),"U2OS [2]; 12 h, replicate 1",33% and 20%
same,Population Fragmented Nuclei (%),"U2OS [2]; 12 h, replicate 1",8% and 3%
same,Population Healthy Nuclei (%),"U2OS [2]; 12 h, replicate 1",88% and 86%
same,Population Membrane Permeable-Phenotype (%),"U2OS [2]; 12 h, replicate 1",18% and 12%
same,Population Mitochondria Different-Phenotype (%),"U2OS [2]; 12 h, replicate 1",22% and 20%
same,Population Mitotic Cells (%),"U2OS [2]; 12 h, replicate 1",66% and 80%
same,Population Normal (%),"U2OS [2]; 12 h, replicate 1",98% and 95%
same,Population Pyknosed Nuclei (%),"U2OS [2]; 12 h, replicate 1",3% and 9%
same,Population Tubulin-Different-Phenotype (%),"U2OS [2]; 12 h, replicate 1",21% and 32%
same,Total Cell Count,"U2OS [2]; 12 h, replicate 1",108 and 215
same,Population Apoptotic (%),"U2OS [2]; 12 h, replicate 2",25% and 16%
same,Population Fragmented Nuclei (%),"U2OS [2]; 12 h, replicate 2",11%
same,Population Healthy Nuclei (%),"U2OS [2]; 12 h, replicate 2",82% and 92%
same,Population Hoechst High Intensity Objects (%),"U2OS [2]; 12 h, replicate 2",12% and 6%
same,Population Membrane Permeable-Phenotype (%),"U2OS [2]; 12 h, replicate 2",21% and 10%
same,Population Mitochondria Different-Phenotype (%),"U2OS [2]; 12 h, replicate 2",42% and 28%
same,Population Mitotic Cells (%),"U2OS [2]; 12 h, replicate 2",75% and 83%
same,Population Normal (%),"U2OS [2]; 12 h, replicate 2",87% and 94%
same,Population Pyknosed Nuclei (%),"U2OS [2]; 12 h, replicate 2",5% and 4%
same,Population Tubulin-Different-Phenotype (%),"U2OS [2]; 12 h, replicate 2",26% and 18%
same,Total Cell Count,"U2OS [2]; 12 h, replicate 2",122 and 78
same,Population Apoptotic (%),"U2OS [2]; 24 h, replicate 1",27% and 25%
same,Population Fragmented Nuclei (%),"U2OS [2]; 24 h, replicate 1",5% and 2%
same,Population Healthy Nuclei (%),"U2OS [2]; 24 h, replicate 1",90% and 89%
same,Population Hoechst High Intensity Objects (%),"U2OS [2]; 24 h, replicate 1",2% and 3%
same,Population Membrane Permeable-Phenotype (%),"U2OS [2]; 24 h, replicate 1",12% and 10%
same,Population Mitochondria Different-Phenotype (%),"U2OS [2]; 24 h, replicate 1",17% and 24%
same,Population Mitotic Cells (%),"U2OS [2]; 24 h, replicate 1",72% and 75%
same,Population Normal (%),"U2OS [2]; 24 h, replicate 1",97% and 96%
same,Population Pyknosed Nuclei (%),"U2OS [2]; 24 h, replicate 1",4% and 8%
same,Population Tubulin-Different-Phenotype (%),"U2OS [2]; 24 h, replicate 1",23% and 38%
same,Total Cell Count,"U2OS [2]; 24 h, replicate 1",152 and 246
same,Population Apoptotic (%),"U2OS [2]; 24 h, replicate 2",18% and 21%
same,Population Fragmented Nuclei (%),"U2OS [2]; 24 h, replicate 2",4% and 3%
same,Population Healthy Nuclei (%),"U2OS [2]; 24 h, replicate 2",82% and 88%
same,Population Hoechst High Intensity Objects (%),"U2OS [2]; 24 h, replicate 2",8% and 4%
same,Population Mitochondria Different-Phenotype (%),"U2OS [2]; 24 h, replicate 2",41% and 31%
same,Population Mitotic Cells (%),"U2OS [2]; 24 h, replicate 2",81% and 78%
same,Population Normal (%),"U2OS [2]; 24 h, replicate 2",91% and 95%
same,Population Pyknosed Nuclei (%),"U2OS [2]; 24 h, replicate 2",12% and 7%
same,Population Tubulin-Different-Phenotype (%),"U2OS [2]; 24 h, replicate 2",35%
same,Total Cell Count,"U2OS [2]; 24 h, replicate 2",144 and 96
same,Growth Rate,HEK-293T [3]; [5],0
same,Growth Rate,HEK-293T [3]; [6],0
same,Growth Rate,HEK-293T [3]; [7],0
same,Growth Rate,HEK-293T [3]; [8],0
same,Growth Rate,HEK-293T [3]; [9],0
same,Growth Rate,Fibroblast; [5],1
same,Growth Rate,Fibroblast; [6],0
same,Growth Rate,Fibroblast; [7],0
same,Growth Rate,Fibroblast; [8],0
same,Growth Rate,Fibroblast; [9],0
same,Growth Rate,U2OS [4]; [5],0
same,Growth Rate,U2OS [4]; [6],0
same,Growth Rate,U2OS [4]; [7],0
same,Growth Rate,U2OS [4]; [8],0
same,Growth Rate,U2OS [4]; [9],0

# Source: ChEMBL document CHEMBL4689842, “EUbOPEN Chemogenomics Library wave 1” (2021)
